Format in all cases: functional
Test [1] deals with Pichia kudriavzevii. The test can be described thus: Antimicrobial activity against Candida krusei by micro-broth dilution method. Summed up: (§1)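 Clinical isolates. Tested by broth microdilution in 96-well plates following NCCLS M27-A2. MIC80, the minimum concentration inhibiting growth by 80%, was recorded. Marketed reference antifungals were included as positive controls.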
Background: Broth dilution looks for growth in wells or tubes with falling amounts of substance.

Test [2] has as its system Candida albicans. The test can be described thus: Antimicrobial activity against Candida albicans by micro-broth dilution method. Summed up: (§2)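 ATCC standard strains. Broth microdilution in 96-well plates following NCCLS M27-A2 (reference broth dilution method for yeasts). Endpoint is MIC80, the lowest concentration giving 80% growth inhibition. Marketed reference antifungals ran alongside as positive controls.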

The subject of test [3] is Cryptococcus neoformans. Description: Antimicrobial activity against Cryptococcus neoformans by micro-broth dilution method. Summed up:
as §2

Test [4] concerns Candida parapsilosis. The test can be described thus: Antimicrobial activity against Candida parapsilosis by micro-broth dilution method. Conditions: Lodderomyces parapsilosis. A digest of the protocol: as §1
In test [5] the test system is Candida tropicalis. Description: Antimicrobial activity against Candida tropicalis by micro-broth dilution method. Summed up:
as §1

Test [6] has as its system Trichophyton rubrum. The test can be described thus: Antimicrobial activity against Trichophyton rubrum by micro-broth dilution method. A digest of the protocol: as §1
For test [7], the system named is Nannizzia gypsea. The test can be described thus: Antimicrobial activity against Microsporum gypseum by micro-broth dilution method. A digest of the protocol:
as §1

In test [8] the test system is Aspergillus fumigatus. Description: Antimicrobial activity against Aspergillus fumigatus by micro-broth dilution method. Summed up:
as §1

In brackets after ≈: the same amount, converted by molar mass.

Take `CCCCN(Cc1ccc(Cl)cc1)CC(O)(Cn1cncn1)c1ccc(F)cc1F` (stereo unspecified): the MIC80 in test [1], in test [2], in test [3], in test [4], in test [5] and in test [6] was 1 mg/L (≈ 2.3 µM) each time. Further, the MIC80 is 1 mg/L (≈ 2.3 µM) in test [7] and above 64 mg/L in test [8].

Consider `CC(C)N(Cc1ccccc1F)CC(O)(Cn1cncn1)c1ccc(F)cc1F` (stereo unspecified), for which the MIC80 in test [1] was determined as 0.25 mg/L (≈ 0.618 µM); in test [2], 0.0625 mg/L (≈ 0.155 µM); in test [3] it was 0.25 mg/L (≈ 0.618 µM); in test [4], 0.0625 mg/L (≈ 0.155 µM); in test [5] it was 0.25 mg/L (≈ 0.618 µM); in test [6] it was 1 mg/L (≈ 2.47 µM). For the same molecule, the figures for the MIC80 in test [7] and in test [8] were 0.0625 mg/L (≈ 0.155 µM) and above 64 mg/L, respectively.

Regarding `CC(C)N(Cc1ccc([N+](=O)[O-])cc1)CC(O)(Cn1cncn1)c1ccc(F)cc1F` (stereo unspecified), the MIC80 in test [1] came out at 0.0625 mg/L (≈ 0.145 µM); in test [2], 0.0156 mg/L (≈ 0.0362 µM); in test [3], 0.25 mg/L (≈ 0.579 µM); in test [4], 0.0625 mg/L (≈ 0.145 µM); in test [5], 0.25 mg/L (≈ 0.579 µM); in test [6] it was 0.25 mg/L (≈ 0.579 µM). Moreover, the MIC80 in test [7] was determined as 0.0156 mg/L (≈ 0.0362 µM); in test [8], 64 mg/L (≈ 148 µM).

Take `CCCCN(Cc1ccc(Br)cc1)CC(O)(Cn1cncn1)c1ccc(F)cc1F` (stereo unspecified): the MIC80 came to 1 mg/L (≈ 2.09 µM) in test [1]; 4 mg/L (≈ 8.34 µM) in test [2]; 0.25 mg/L (≈ 0.522 µM) in test [3]; 0.25 mg/L (≈ 0.522 µM) in test [4]; 1 mg/L (≈ 2.09 µM) in test [5]; 0.25 mg/L (≈ 0.522 µM) in test [6]. In addition, the MIC80 in test [7] was 1 mg/L (≈ 2.09 µM); in test [8] it was above 64 mg/L.

Regarding `CCCCN(Cc1ccc([N+](=O)[O-])cc1)CC(O)(Cn1cncn1)c1ccc(F)cc1F` (stereo unspecified), the MIC80 in test [1] amounted to 1 mg/L (≈ 2.24 µM); in test [2] it was 0.0156 mg/L (≈ 0.035 µM); in test [3], 0.0625 mg/L (≈ 0.14 µM); in test [4], 0.25 mg/L (≈ 0.561 µM); in test [5] it was 0.0625 mg/L (≈ 0.14 µM); in test [6] it was 0.25 mg/L (≈ 0.561 µM). The MIC80 in test [7] is 0.0625 mg/L (≈ 0.14 µM); in test [8], above 64 mg/L.

In the case of `OC(Cn1cncn1)(Cn1cncn1)c1ccc(F)cc1F` [FLUCONAZOLE], the MIC80 in test [1] came to 4 mg/L (≈ 13.1 µM); in test [2], 0.5 mg/L (≈ 1.63 µM); in test [3], 1 mg/L (≈ 3.27 µM); in test [4], 1 mg/L (≈ 3.27 µM); in test [5] it was 1 mg/L (≈ 3.27 µM); in test [6], 4 mg/L (≈ 13.1 µM). Also, the MIC80 in test [7] was 0.25 mg/L (≈ 0.816 µM); in test [8], above 64 mg/L.

With `CCCN(Cc1ccc(C)cc1)CC(O)(Cn1cncn1)c1ccc(F)cc1F` (stereo unspecified), the MIC80 in test [1] came to 0.0625 mg/L (≈ 0.156 µM); in test [2] it was 0.0625 mg/L (≈ 0.156 µM); in test [3] it was 0.25 mg/L (≈ 0.624 µM); in test [4] it was 0.0625 mg/L (≈ 0.156 µM); in test [5], 0.0625 mg/L (≈ 0.156 µM); in test [6], 0.25 mg/L (≈ 0.624 µM). Besides, the MIC80 in test [7] is 0.0156 mg/L (≈ 0.039 µM); in test [8], above 64 mg/L.

In the case of `CCCCN(Cc1ccccc1)CC(O)(Cn1cncn1)c1ccc(F)cc1F` (stereo unspecified), the MIC80 in test [1] was 0.25 mg/L (≈ 0.624 µM); in test [2] it was 0.0625 mg/L (≈ 0.156 µM); in test [3], 0.0625 mg/L (≈ 0.156 µM); in test [4], 0.0625 mg/L (≈ 0.156 µM); in test [5], 0.0625 mg/L (≈ 0.156 µM); in test [6], 0.25 mg/L (≈ 0.624 µM). The MIC80 was 0.0156 mg/L (≈ 0.039 µM) in test [7] and above 64 mg/L in test [8].

As for `CCCCN(Cc1ccccc1C)CC(O)(Cn1cncn1)c1ccc(F)cc1F` (stereo unspecified), the MIC80 in test [1] amounted to 1 mg/L (≈ 2.41 µM); in test [2], 1 mg/L (≈ 2.41 µM); in test [3] it was 0.25 mg/L (≈ 0.603 µM); in test [4], 0.25 mg/L (≈ 0.603 µM); in test [5], 0.25 mg/L (≈ 0.603 µM); in test [6], 1 mg/L (≈ 2.41 µM). The MIC80 in test [7] was 0.0156 mg/L (≈ 0.0376 µM); in test [8] it was above 64 mg/L.

On to `Cc1ccccc1CN(CC(O)(Cn1cncn1)c1ccc(F)cc1F)C(C)C` (stereo unspecified), for which the MIC80 worked out at 0.25 mg/L (≈ 0.624 µM) in test [1]; 0.0156 mg/L (≈ 0.039 µM) in test [2]; 0.25 mg/L (≈ 0.624 µM) in test [3]; 0.0625 mg/L (≈ 0.156 µM) in test [4]; 0.25 mg/L (≈ 0.624 µM) in test [5]; 0.25 mg/L (≈ 0.624 µM) in test [6]. In addition, the MIC80 in test [7] was 0.0625 mg/L (≈ 0.156 µM); in test [8], above 64 mg/L.

For `CC(C)N(Cc1ccccc1Cl)CC(O)(Cn1cncn1)c1ccc(F)cc1F` (stereo unspecified), the MIC80 was 0.0625 mg/L (≈ 0.148 µM) in test [1]; 0.0625 mg/L (≈ 0.148 µM) in test [2]; 0.25 mg/L (≈ 0.594 µM) in test [3]; 0.25 mg/L (≈ 0.594 µM) in test [4]; 0.25 mg/L (≈ 0.594 µM) in test [5]; 0.25 mg/L (≈ 0.594 µM) in test [6]. For the same molecule, the values for the MIC80 in test [7] and in test [8] were 0.0625 mg/L (≈ 0.148 µM) and above 64 mg/L, respectively.

With `CN(C/C=C/C#CC(C)(C)C)Cc1cccc2ccccc12` [TERBINAFINE], the MIC80 in test [1] was determined as 16 mg/L (≈ 54.9 µM); in test [2] it was 4 mg/L (≈ 13.7 µM); in test [3] it was 1 mg/L (≈ 3.43 µM); in test [4], 0.25 mg/L (≈ 0.858 µM); in test [5] it was 0.0625 mg/L (≈ 0.214 µM); in test [6], 0.0625 mg/L (≈ 0.214 µM). Moreover, the MIC80 in test [7] is 4 mg/L (≈ 13.7 µM); in test [8], 0.0625 mg/L (≈ 0.214 µM).

A word on the MIC80: it is an inhibitory concentration at the 80% level, which refers to growth in some studies and to a panel of isolates in others.
